The text below walks through data of ChEMBL document CHEMBL4041520, “Novel pyrimidine-2,4-dione-1,2,3-triazole and furo[2,3-d]pyrimidine-2-one-1,2,3-triazole hybrids as potential anti-cancer agents: Synthesis, computational and X-ray analysis and biological evaluation” (Eur J Med Chem, 2017).

Usually IC50 stands for the midpoint of a concentration-inhibition curve.

In data set [1] the test system is A549. Put plainly: Antiproliferative activity against human A549 cells after 72 hrs by MTT assay. The conditions noted are these: A549, 72 h. Format: functional, cell-based. In a few lines:
(§1)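 Monolayers grown in DMEM with 10% FBS and 2 mM L-glutamine at 37 °C, 5% CO2. Cells seeded at 5000 per well on day 0. Compounds added in five 10-fold dilutions (0.01–100 µM), DMSO ≤0.1%, for 72 h. MTT absorbance converted to percentage growth versus untreated wells. IC50 by linear regression of the dose-response curve; highest concentration reported when not reached. Quadruplicate points, three experiments.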
Background: Formazan colour is commonly taken as a measure of viable cells.

Data set [2] relates to HepG2. The data set is described as follows: Antiproliferative activity against human HepG2 cells after 72 hrs by MTT assay. The class given is functional, cell-based. The conditions noted are these: HepG2, 72 h. A digest of the protocol: as §1
Data set [3] has as its system CFPAC-1. The data set is described as follows: Antiproliferative activity against human CFPAC-1 cells after 72 hrs by MTT assay. Format: functional, cell-based. The conditions noted are these: CFPAC-1, 72 h. In a few lines: as §1
For data set [4], the system named is HeLa. The data set is described as follows: Antiproliferative activity against human HeLa cells after 72 hrs by MTT assay. Format: functional, cell-based. In a few lines:
as §1

Data set [5] concerns SW-620. The data set is described as follows: Antiproliferative activity against human SW620 cells after 72 hrs by MTT assay. The settings on record: SW-620, 72 h. Format: functional, cell-based. A digest of the protocol: as §1
Data set [6] has as its system NIH3T3. The data set is described as follows: Antiproliferative activity against mouse NIH/3T3 cells after 72 hrs by MTT assay. The settings on record: NIH3T3, 72 h. Format: cell-based. A digest of the protocol:
as §1

In data set [7] the target is Wee1-like protein kinase (Homo sapiens) (UniProt P30291). Put plainly: Inhibition of Wee-1 kinase phosphorylation in human HeLa cells at 2 times antiproliferative IC50 after 48 hrs by Western blot method. The class given is cell-based. In a few lines: (§2)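 Cells seeded at 200000 per well and treated at 2× IC50 for 48 h. Lysed in RIPA buffer with protease inhibitors. 50 µg protein run on 12% Tris-glycine gels and transferred to PVDF. Blocked in 4% BSA/TBST, probed overnight at 4 °C with anti-p-SK1, ASAH1 or p-Wee1, then HRP secondary. Chemiluminescent detection; densitometry normalized to alpha-tubulin. Two independent experiments, mean ± SD.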
Chain of Wee1-like protein kinase (Homo sapiens) (P30291 whole entry, looked up): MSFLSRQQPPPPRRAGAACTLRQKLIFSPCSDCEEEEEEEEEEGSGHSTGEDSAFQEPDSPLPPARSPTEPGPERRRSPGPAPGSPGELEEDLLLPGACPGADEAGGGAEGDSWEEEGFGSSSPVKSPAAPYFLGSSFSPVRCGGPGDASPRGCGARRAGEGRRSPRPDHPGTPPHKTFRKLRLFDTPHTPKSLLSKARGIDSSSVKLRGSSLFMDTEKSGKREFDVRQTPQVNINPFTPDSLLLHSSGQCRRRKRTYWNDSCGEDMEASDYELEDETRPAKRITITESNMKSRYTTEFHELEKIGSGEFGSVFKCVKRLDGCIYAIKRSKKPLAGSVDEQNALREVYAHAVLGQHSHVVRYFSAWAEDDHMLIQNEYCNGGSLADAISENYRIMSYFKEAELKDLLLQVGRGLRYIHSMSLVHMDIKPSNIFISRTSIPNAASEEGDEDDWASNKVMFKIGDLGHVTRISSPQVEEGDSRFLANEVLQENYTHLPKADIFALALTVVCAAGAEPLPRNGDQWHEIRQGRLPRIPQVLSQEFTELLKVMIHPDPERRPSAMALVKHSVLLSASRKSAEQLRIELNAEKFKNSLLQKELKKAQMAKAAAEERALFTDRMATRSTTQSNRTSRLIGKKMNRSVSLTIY
On the technique in general: In western blotting, separated proteins are transferred to a membrane and probed.

The target is the same in data set [8]. Put plainly: Inhibition of Wee-1 kinase in human HeLa cells assessed as reduction in SK1 phosphorylation at 2 times antiproliferative IC50 after 48 hrs by Western blot method. The class given is cell-based. A digest of the protocol:
as §2

The target is the same in data set [9]. Put plainly: Inhibition of Wee-1 kinase in human HeLa cells assessed as downregulation of ASAH at 2 times antiproliferative IC50 after 48 hrs by Western blot method. The class given is cell-based. A digest of the protocol: as §2
The subject of data set [10] is HeLa. The data set is described as follows: Induction of apoptosis in human HeLa cells assessed as late apoptotic cells at 2 times antiproliferative IC50 after 48 hrs by Annexin-V FITC/propidium iodide staining based fluorescence microscopic method (reference value: 2.3%). The class given is functional. A digest of the protocol:
(§3)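 Cells seeded in 8-well chamber slides and exposed to compound at 2× IC50 for 48 h. After washing in incubation buffer, Annexin-V-FITC labelling for 15 min at room temperature. Cells fixed with 20% glycerol; PI used as nuclear stain. Scored by fluorescence microscopy as viable (PI-/AnnV-), early apoptotic (PI-/AnnV+), late apoptotic/primary necrotic (PI+/AnnV+) or secondary necrotic (PI+) percentages.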

The subject of data set [11] is HeLa. Put plainly: Induction of apoptosis in human HeLa cells assessed as viable cells at 2 times antiproliferative IC50 after 48 hrs by Annexin-V FITC/propidium iodide staining based fluorescence microscopic method (reference value: 75%). The class given is functional. In a few lines: as §3
Data set [12] relates to HeLa. Put plainly: Induction of apoptosis in human HeLa cells assessed as early apoptotic cells at 2 times antiproliferative IC50 after 48 hrs by Annexin-V FITC/propidium iodide staining based fluorescence microscopic method (reference value: 20.4%). The class given is functional. A digest of the protocol:
as §3

The test system of data set [13] is HeLa. Put plainly: Induction of apoptosis in human HeLa cells assessed as secondary necrotic cells at 2 times antiproliferative IC50 after 48 hrs by Annexin-V FITC/propidium iodide staining based fluorescence microscopic method (reference value: 2.3%). The class given is functional. A digest of the protocol: as §3
Data set [14] is described as follows: Mitochondrial toxicity in human HepG2 cells grown in presence of glucose. Format: cell-based.
The nature of data set [15]: Mitochondrial toxicity in human HepG2 cells grown in presence of galactose. Format: cell-based. In a few lines: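 HepG2 kept for more than 5 passages in glucose-free DMEM with 10 mM galactose, 2 mM glutamine, 5 mM HEPES, 10% FBS and 1 mM sodium pyruvate.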
In data set [16] the target is Wee1-like protein kinase (Homo sapiens) (UniProt P30291). Put plainly: Inhibition of Wee-1 kinase phosphorylation in human HepG2 cells at 2 times antiproliferative IC50 after 48 hrs by Western blot method. The class given is cell-based. A digest of the protocol: as §2
The target is the same in data set [17]. Put plainly: Inhibition of Wee-1 kinase in human HepG2 cells assessed as reduction in SK1 phosphorylation at 2 times antiproliferative IC50 after 48 hrs by Western blot method. The class given is cell-based. In a few lines:
as §2

Data set [18] has the same target. Put plainly: Inhibition of Wee-1 kinase in human HepG2 cells assessed as downregulation of ASAH at 2 times antiproliferative IC50 after 48 hrs by Western blot method. The class given is cell-based. In a few lines:
as §2

The test system of data set [19] is HepG2. The data set is described as follows: Induction of apoptosis in human HepG2 cells assessed as late apoptotic cells at 2 times antiproliferative IC50 after 48 hrs by Annexin-V FITC/propidium iodide staining based fluorescence microscopic method relative to control. The class given is functional. In a few lines: as §3
Data set [20] has as its system HepG2. The data set is described as follows: Induction of apoptosis in human HepG2 cells assessed as viable cells at 2 times antiproliferative IC50 after 48 hrs by Annexin-V FITC/propidium iodide staining based fluorescence microscopic method (reference value: 94.2%). The class given is functional. A digest of the protocol: as §3
Data set [21] relates to HepG2. Put plainly: Induction of apoptosis in human HepG2 cells assessed as early apoptotic cells at 2 times antiproliferative IC50 after 48 hrs by Annexin-V FITC/propidium iodide staining based fluorescence microscopic method (reference value: 0.6%). Format: functional. In a few lines: as §3
The subject of data set [22] is HepG2. The data set is described as follows: Induction of apoptosis in human HepG2 cells assessed as secondary necrotic cells at 2 times antiproliferative IC50 after 48 hrs by Annexin-V FITC/propidium iodide staining based fluorescence microscopic method (reference value: 5.2%). The class given is functional. A digest of the protocol:
as §3

Data set [23] deals with WI-38. The data set is described as follows: Antiproliferative activity against human WI38 cells after 72 hrs by MTT assay. Format: cell-based. The settings on record: WI-38, 72 h. A digest of the protocol: as §1

Molecules are shown by their SMILES. Calls of active or inactive are those of the source. The rule behind the calls is not given here. Where only a bound is given, the exact number is not on record here.

As to `O=c1c(Br)cn(Cc2cn(-c3ccccc3F)nn2)c(=O)n1Cc1cn(-c2ccccc2F)nn1`, the IC50 stood at 5.33 µM in data set [1]; 7.11 µM in data set [2]; 4.53 µM in [3]; 1.64 µM in [4]; 7.86 µM in [5]; 0.59 µM in [6]. Further, the IC50 was 7.11 µM in [14] and 4.67 µM in [15]. The inhibition entry in data set [7], in data set [8] and in data set [9] was “inactive” throughout. Further, the Activity in data set [10] was determined as 1.8%; in [11] it was 71.3%; in [12], 23.9%; in [13] it was 3%.

For `O=c1[nH]c(=O)n(Cc2cn(-c3ccccc3F)nn2)cc1Br`, the IC50 in [1] was over 100 µM; in [2], over 100 µM; in data set [3] it was over 100 µM; in data set [4], 93.9 µM; in [5], at least 100 µM; in data set [6], 59.3 µM.

Consider `O=c1c(Br)cn(Cc2cn(-c3cc(Cl)cc(Cl)c3)nn2)c(=O)n1Cc1cn(-c2cc(Cl)cc(Cl)c2)nn1`, for which the IC50 in [1] was 95.8 µM; in data set [2] it was 42.7 µM; in data set [3], over 100 µM; in data set [4], over 100 µM; in data set [5], over 100 µM; in data set [6] it was 4.3 µM.

Consider `O=c1[nH]c(=O)n(Cc2cn(-c3ccc(F)cc3)nn2)cc1Br`, for which the IC50 in data set [1] is 64 µM; in [2], 68.9 µM; in data set [3], over 100 µM; in data set [4], 72.9 µM; in data set [5] it was over 100 µM; in data set [6], 50.8 µM.

As for `O=c1[nH]c(=O)n(Cc2cn(-c3ccc(Cl)cc3)nn2)cc1Br`, the IC50 was 40.9 µM in [1]; 19.1 µM in [2]; 39.5 µM in data set [3]; 33.3 µM in data set [4]; over 100 µM in data set [5]; 6.7 µM in [6].

As for `O=c1c(Br)cn(Cc2cn(-c3ccc(Cl)cc3)nn2)c(=O)n1Cc1cn(-c2ccc(Cl)cc2)nn1`, the IC50 in data set [1] amounted to 7.41 µM; in data set [2], 3.62 µM; in data set [3], 5.92 µM; in [4] it was 6.13 µM; in data set [5], 5.63 µM; in data set [6] it was 0.37 µM. Moreover, the IC50 in [14] amounted to 3.82 µM; in [15], 7.1 µM. Also, the inhibition result in [16], in [17] and in data set [18] was “Active” throughout. The Activity in [19] is listed as 0%; in [20] it was 50%; in data set [21] it was 34.8%; in data set [22], 15.2%.

For `O=c1c(Br)cn(Cc2cn(-c3ccc(F)cc3)nn2)c(=O)n1Cc1cn(-c2ccc(F)cc2)nn1`, the IC50 in [1] came out at 25.4 µM; in data set [2] it was 4.47 µM; in data set [3], 6.87 µM; in [4], 12.6 µM; in data set [5], 9.82 µM; in [6], 0.07 µM. Moreover, the IC50 in data set [14] turned out to be 4.78 µM; in data set [15], 4.57 µM. In addition, the inhibition result in data set [16] is “Active”. Further, the inhibition entry in [17] and in [18] was “inactive” in each case. Moreover, the Activity in data set [19] was 0%; in data set [20], 72.9%; in [21], 26.6%; in data set [22], 0.5%.

For the compound `O=c1[nH]c(=O)n(Cc2cn(-c3cc(Cl)cc(Cl)c3)nn2)cc1Br`, the IC50 came out at 80.7 µM in [1]; 7.66 µM in data set [2]; 5.51 µM in [3]; 8.42 µM in data set [4]; 9.87 µM in [5]; 1.16 µM in [6].

As to `O=c1nc2oc(CCCCl)cc2cn1Cc1cn(-c2ccccc2F)nn1`, the IC50 was 69.8 µM in data set [1]; 79.8 µM in data set [2]; 81.8 µM in [3]; 66.5 µM in data set [4]; over 100 µM in data set [5]; 76.5 µM in data set [23].
